Screening data from PubChem.
Rows were chosen to be rich in hits. Some 7.1% of all compounds tested hit in one or more screens of this group.
HUVEC inhibit: blocks proliferation of human endothelial cells; HUVEC proliferation, CellTiter-Glo luminescence, 72 h; stronger effect = lower value; viability, % at 10 µM (by protocol); actives 1.1% (n = 86,000); AID 648;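 active = viability at or below 30%; inactive = viability above 30%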
Cav3 T inh: inhibitors of human Cav3.2 T-type calcium channel | B-score at 10 µM | O95180 | actives 4% (n = 100,000) | Cav3.2-expressing cells, Fluo-4 calcium fluorescence FDSS; stronger effect = lower value;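 active = single-dose well whose peak fluorescence ratio is a statistical outlier from its plate by either plate-standardised score or position-corrected B-score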
Target sequence (O95180 whole entry, looked up): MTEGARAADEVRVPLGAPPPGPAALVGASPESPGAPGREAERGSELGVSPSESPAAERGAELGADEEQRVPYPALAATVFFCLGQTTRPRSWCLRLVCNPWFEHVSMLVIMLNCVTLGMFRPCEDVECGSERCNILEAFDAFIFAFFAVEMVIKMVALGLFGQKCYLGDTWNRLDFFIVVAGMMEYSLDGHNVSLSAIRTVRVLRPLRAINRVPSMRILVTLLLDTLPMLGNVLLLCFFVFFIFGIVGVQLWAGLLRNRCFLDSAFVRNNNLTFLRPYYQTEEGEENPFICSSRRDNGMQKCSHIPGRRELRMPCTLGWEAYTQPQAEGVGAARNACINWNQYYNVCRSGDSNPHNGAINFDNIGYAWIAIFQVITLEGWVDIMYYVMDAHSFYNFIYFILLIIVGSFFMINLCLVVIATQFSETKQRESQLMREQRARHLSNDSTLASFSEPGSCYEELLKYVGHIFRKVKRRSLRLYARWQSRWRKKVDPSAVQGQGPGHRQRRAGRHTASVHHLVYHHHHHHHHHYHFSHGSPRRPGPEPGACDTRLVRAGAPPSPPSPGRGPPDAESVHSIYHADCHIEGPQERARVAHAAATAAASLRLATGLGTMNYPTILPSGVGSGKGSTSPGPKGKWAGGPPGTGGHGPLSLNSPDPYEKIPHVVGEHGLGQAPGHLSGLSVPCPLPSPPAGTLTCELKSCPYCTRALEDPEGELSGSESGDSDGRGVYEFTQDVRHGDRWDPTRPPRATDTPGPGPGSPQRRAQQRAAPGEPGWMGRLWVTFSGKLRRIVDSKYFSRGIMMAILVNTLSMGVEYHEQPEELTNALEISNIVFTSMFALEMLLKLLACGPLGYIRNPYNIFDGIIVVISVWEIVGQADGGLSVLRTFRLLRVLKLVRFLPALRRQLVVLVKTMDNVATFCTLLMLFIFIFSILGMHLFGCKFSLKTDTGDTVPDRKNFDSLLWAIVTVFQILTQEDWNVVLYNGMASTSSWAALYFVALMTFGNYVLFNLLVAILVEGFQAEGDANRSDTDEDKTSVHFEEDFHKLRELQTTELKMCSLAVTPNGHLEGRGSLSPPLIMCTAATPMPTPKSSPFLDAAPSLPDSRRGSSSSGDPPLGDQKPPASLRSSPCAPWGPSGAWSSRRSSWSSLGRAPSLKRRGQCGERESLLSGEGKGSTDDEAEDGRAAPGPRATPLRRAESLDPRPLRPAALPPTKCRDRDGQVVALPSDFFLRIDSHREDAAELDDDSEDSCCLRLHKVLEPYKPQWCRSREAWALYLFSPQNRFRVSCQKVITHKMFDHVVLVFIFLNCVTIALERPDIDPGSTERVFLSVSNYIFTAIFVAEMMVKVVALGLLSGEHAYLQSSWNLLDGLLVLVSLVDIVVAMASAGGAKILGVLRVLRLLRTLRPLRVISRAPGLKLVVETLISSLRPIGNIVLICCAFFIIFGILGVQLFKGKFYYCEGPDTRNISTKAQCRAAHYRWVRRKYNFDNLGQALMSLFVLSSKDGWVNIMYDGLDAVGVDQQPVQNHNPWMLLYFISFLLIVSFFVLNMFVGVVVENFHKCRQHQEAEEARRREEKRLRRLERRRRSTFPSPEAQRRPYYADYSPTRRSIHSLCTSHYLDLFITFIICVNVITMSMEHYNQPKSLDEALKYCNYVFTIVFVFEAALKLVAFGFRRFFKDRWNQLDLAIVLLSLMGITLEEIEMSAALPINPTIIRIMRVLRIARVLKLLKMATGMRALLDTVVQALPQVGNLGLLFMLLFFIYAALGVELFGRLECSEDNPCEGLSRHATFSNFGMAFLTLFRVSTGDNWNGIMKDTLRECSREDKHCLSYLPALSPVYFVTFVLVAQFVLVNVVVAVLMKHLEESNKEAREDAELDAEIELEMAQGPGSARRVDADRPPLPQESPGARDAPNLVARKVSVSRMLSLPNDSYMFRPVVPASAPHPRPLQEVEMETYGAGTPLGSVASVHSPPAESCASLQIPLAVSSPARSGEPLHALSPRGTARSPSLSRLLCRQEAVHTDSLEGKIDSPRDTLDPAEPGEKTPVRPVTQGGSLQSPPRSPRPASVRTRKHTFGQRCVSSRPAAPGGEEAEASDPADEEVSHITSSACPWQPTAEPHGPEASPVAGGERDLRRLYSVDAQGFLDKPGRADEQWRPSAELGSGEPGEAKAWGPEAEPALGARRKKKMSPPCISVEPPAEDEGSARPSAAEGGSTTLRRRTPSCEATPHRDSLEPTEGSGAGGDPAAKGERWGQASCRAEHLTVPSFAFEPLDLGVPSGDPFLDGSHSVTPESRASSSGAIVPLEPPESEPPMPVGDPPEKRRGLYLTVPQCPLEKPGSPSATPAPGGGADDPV
PTEN del growth: suppresses growth of cells with PTEN deletion. actives 1.2% (n = 140,000). viability, % at 10 µM. HCT116 PTEN-null viability, CellTiter-Glo, 60 h; stronger effect = lower value;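 active = viability at or below a set limit, 4 SD under the median of all tested compounds, cut at about 3.7% in these data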;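 note: PTEN knockout HCT116 line with beta catenin targeted HCT116 as companion control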
HCT116 bCat-KO: beta-catenin-lacking colon tumor cell growth suppression; HCT116 beta-catenin knockout viability, CellTiter-Glo, 60 h; stronger effect = lower value; viability, % at 10 µM; actives 1.5% (n = 140,000);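 active = viability at or under a set limit, the compound median less 4 SD, cut at about 6% in these data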
Fibroblast inh: blocks proliferation of human lung fibroblasts. LL 47 human lung fibroblast viability, ATP luminescence; stronger effect = lower value. viability, % at 10 µM. actives 1.1% (n = 85,000). AID 719;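 active = viability at or below 50% in the single dose screen; inactive = viability above 50%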;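 note: compound exposure lasted 72 h before the ATP readout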
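Signal: luminescent ATP detection, CellTiter-Glo; assay system: LL 47 human lung fibroblasts; input: 1,150 cells/well; incubation: overnight cell rest, 72 h compound treatment at 37 °C; measure: % viability versus median cells-only luminescence; medium: IMEM growth medium with 15% fetal bovine serum; dosing: compound addition at 0.1% DMSO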
H69AR growth 86K: blocks growth of human H69AR lung tumor cells | AID 598 | actives 6% (n = 85,000) | viability, % at 10 µM | H69AR lung tumor viability, ATP luminescence, 72 h; stronger effect = lower value;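 active = viability at or below 40%; inactive = viability above 40%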;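 note: multidrug resistant small cell line overexpressing MRP-1 efflux transporter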
A number is an active result; - = inactive; . = no result shown.

SMILES	HUVEC inhibit	Cav3 T inh	PTEN del growth	HCT116 bCat-KO	Fibroblast inh	H69AR growth 86K
CC1CC(N(C(=O)C2CC2)c2ccccc2)c2ccccc2N1C(=O)C1CC1 (stereo not drawn)	-	-	-	-	-	-
O=C(CSc1nc2ccc(NC(=O)CSc3nnnn3Cc3ccccc3)cc2s1)Nc1ccccc1	-	-	-	-	-	-
O=C(Oc1ccc([N+](=O)[O-])cc1)c1cccnc1	.	.	-	-	.	.
CCOC(=O)CSC1=C(C#N)C(c2ccccc2OCC)C(C#N)C(=O)N1 (stereo not drawn)	-	-	-	-	-	27
CCCOc1ccc(C(=O)C(CN2CCCC2)c2ccccc2)cc1 (stereo not drawn)	.	.	0.9	1.3	.	.
COc1ccc(OC)c(NC(=O)CSCc2cnn(-c3ccccc3)c2-n2cccc2)c1	-	-9.09	-	-	-	-
COCCCn1c(SCC(=O)Nc2ccc(NC(=O)c3ccco3)c(OC)c2)nc2ccccc2c1=O	-	-	-	-	-	32
Cc1cc(Cl)ccc1OCC(=O)N/N=C1\CC2C=CCC12 (stereo not drawn)	.	.	-	-	.	.
CC1CCN(c2ccc(NC(=S)NC(=O)c3ccc(-c4cccc([N+](=O)[O-])c4)o3)cc2)CC1	-	-	-	-	-	25
CCOC(=O)c1c(-c2cccc([N+](=O)[O-])c2)csc1NC(=O)CCCOc1ccccc1OC	.	-4.79	-	-	.	.
CN=c1scc(C)n1/N=C/c1ccc(O)cc1	-	-	-	-	-	-
Cc1cccc(N=Cc2[nH]c3ccc(Br)c(Cl)c3c2O)c1	.	.	-	-	.	.
COc1ccc(NC(=O)CSc2nc3ccccc3c(=O)n2-c2ccc3c(c2)OCO3)c(OC)c1	-	-	-	-	-	9.4
Cc1ccc(S(=O)(=O)N2CCN=C2c2ccccc2)cc1C	-	-	-	-	-	-
N#CC(c1ccc(Cl)cc1)c1ccc2c(C(F)(F)F)cc(C(F)(F)F)nc2n1 (stereo not drawn)	27	-	0.8	0.9	18	4.6
O=C(Nc1nc2ccc(S(=O)(=O)N3CCCC3)cc2s1)C1CCCCC1	-	.	-	-	47	23
CC(C)c1nc(SCC(=O)N2CCOCC2)c2c(=O)n(C)c(=O)n(C)c2n1	-	-	-	-	-	-
CCCCC1C(C#N)=C(C)NC2=C1C(=O)CC(C)(C)C2 (stereo not drawn)	-	-	-	-	-	-
CCOC(=O)N1CCC(=NNC(=O)COc2cccc(C)c2)CC1	.	.	-	-	.	.
CCOC(=O)c1c(-c2ccc(-c3ccccc3)cc2)csc1NC(=O)C1C2CCC(O2)C1C(=O)O (stereo not drawn)	.	-4.6	-	-	.	.
Cc1ccc(NC(=S)NC(NC(=O)c2ccccc2C)C(Cl)(Cl)Cl)c(C)c1 (stereo not drawn)	.	-7.1	-	-	.	.
Cc1cnc(C(=O)Nc2ccc(N3CCN(C(=O)OC(C)(C)C)CC3)cc2)cn1	-	-	-	-	-	28.2
COc1ccc(C2=NCCn3cccc32)c(OC)c1	.	.	-	-	.	.
COC(=O)c1[nH]c2ccc(C)cc2c1NC(=O)C(C)N1CCN(C2CCCCC2)CC1 (stereo not drawn)	-	-	-	-	-	-
N#Cc1c(C(F)(F)F)cc(-c2ccccc2Cl)[nH]c1=O	.	-2.6	-	-	.	.
SMILES	HUVEC inhibit	Cav3 T inh	PTEN del growth	HCT116 bCat-KO	Fibroblast inh	H69AR growth 86K
Cc1cnc(C(=O)Nc2ccc(F)cc2)cn1	-	-	-	-	-	-
CNS(=O)(=O)c1cccc(C(=O)OCC(=O)N2CCc3ccccc3C2)c1	-	-	-	-	-	-
CCC(C)(C)n1nnnc1CN(Cc1ccco1)Cc1cc2cc3c(cc2[nH]c1=O)OCO3	-	-	-	-	-	-
Cc1ccnc(NC(=O)c2ccccc2NC(=O)C(C)(C)C)c1	-	-	-	-	.	20
S=C(Nc1ccccc1Cl)N(CCN1CCCCC1)Cc1ccco1	.	.	-	-	.	.
Cc1ccc(C)n1CCN1CCN(C(=O)c2ccco2)CC1	-	-	-	-	-	-
CC(C)CCOC(=O)/C(=C/c1ccco1)NC(=O)/C=C/c1ccccc1	-	-5.8	-	-	-	-
Cc1nnc(Sc2nc3ccccc3o2)c2ccccc12	-	-	-	-	-	6.8
CC(=O)N1c2ccccc2N(Cc2ccc(C)cc2C)C(=O)C1(C)C	-	-8.3	-	-	45.7	23.4
Cc1cc(NCCN2CCOCC2)n2ncc(-c3ccccc3)c2n1	-	-	-	-	-	25
COC(=O)c1cc(=O)n(Cc2ccc(OC)c(OC)c2)c(=Nc2ccc(F)cc2)s1	17	-	2.0	2.0	12	1.9
COc1ccc(NC(=O)C(Sc2nnc(-c3ccncc3)n2-c2ccccc2C)c2ccccc2)cc1Cl (stereo not drawn)	.	.	-	-	.	.
CC1CC(C)CN(C(=O)CSc2nnc(-c3ccc(F)cc3)o2)C1 (stereo not drawn)	-	-	-	-	-	-
CCN(CC)CCn1c(=N)n(CCOc2ccccc2)c2ccccc21	-	-	-	-	33	10
COc1ccc(Cl)cc1NC(=O)Cn1c(=O)n2nc(C)nc2c2ccccc21	-	-	-	-	-	0.9
COc1cc(C(=O)OC2CC3CCC2(C)C3(C)C)ccc1OC(C)=O (stereo not drawn)	.	-	.	.	.	.
COc1cc(C(=O)Oc2ccccc2/C=N/NC(=O)c2ccc(Cl)cc2)cc(OC)c1OC	.	.	-	-	.	.
O=[N+]([O-])c1cc(/C=N/Nc2nc3ccccc3[nH]2)c(O)cc1O	.	.	-	5.2	.	.
COc1ccc(NC(=O)CSc2nnc(Cc3cccn3C)n2-c2ccc(F)cc2)cc1	-	-	-	-	-	-
C/C(=N\O)C(C)NC(=O)c1ccccc1 (stereo not drawn)	.	.	-	-	.	.
CCCCN(C(=O)CSc1nnc(Nc2ccc(C)c(C)c2)s1)c1c(N)n(Cc2ccccc2)c(=O)[nH]c1=O	.	-5.3	-	-	.	.
CCOC(=O)c1[nH]c(C)c(C(=O)c2cc(F)ccc2F)c1C	-	.	-	-	-	30
Cc1ccc2c(n1)sc1c(-c3ccc(Br)cc3)c(C#N)c(N)nc12	.	-	3.2	-	.	.
COc1ccc(S(=O)(=O)N2CCN(CC(=O)Nc3cccc(F)c3)CC2)cc1	-	.	-	-	-	-
FC(F)(F)c1cc(C(F)(F)F)c2ccc(N3CCN(c4ncccn4)CC3)nc2n1	.	-	-	-	.	.
SMILES	HUVEC inhibit	Cav3 T inh	PTEN del growth	HCT116 bCat-KO	Fibroblast inh	H69AR growth 86K
CCCOc1ccc2nc(NC(=O)OC)[nH]c2c1	-	.	-	-	49.5	30.8
Cc1c(C(=O)Nc2ccc3c(c2)OCCO3)sc2nc(-c3ccccc3)cn12	-	-	-	-	-	38
CCOC(=O)c1c(C(=O)OCC)c(C)n(CCc2ccc(OC)c(OC)c2)c1C	.	.	-	-	.	.
Cc1cccnc1NC(=O)c1ccc([N+](=O)[O-])o1	.	.	-	-	.	.
C[C@H](NC(=O)c1ccccc1Cl)C(=O)OC(C(=O)Nc1cc(C(F)(F)F)ccc1Cl)c1ccccc1 (stereo partly drawn)	.	-8.4	-	-	.	.
CCOc1cc(/C=C2/C(=O)N(c3ccccc3)N=C2C)ccc1OC(=O)c1cccs1	.	-	-	-	.	.
